Measurements of several laboratories.
Compare with care: the assays were run in different laboratories.

| SMILES | test | setting | chromatographic logD |
| --- | --- | --- | --- |
| O=C(Nc1ccc2c(c1)B(O)OC2)Nc1ccc(F)c(C(F)(F)F)c1 | HPLC | pH 7.4 | 2.5 |
| CCOC(=O)C1=C(C)N/C(=C/c2cc(C)n(-c3ccc(SC)cc3)c2C)C1=O | HPLC | pH 7.4 | 3.3 |
| CC1=C(C#N)[C@@H](c2ccc(C#N)cc2S(C)(=O)=O)NC(=O)N1c1cccc(C(F)(F)F)c1 | HPLC | pH 7.5 | 2.7 |
| CC1=C(C(=O)OC(C)(C)C)C(=O)/C(=C\c2cc(C)n(-c3ccccc3C(F)(F)F)c2C)N1 | HPLC | pH 7.4 | 3.8 |
| C[C@@H]1Cn2ncc(-c3ccc(C(=O)N4CCCc5ccccc54)cc3)c2CN1C(=O)Cc1ccccc1 | HPLC | pH 7.4 | 4.9 |
| CCOC(=O)C1=C(C)N/C(=C/c2cc(C)n(-c3ccc(SC(F)(F)F)cc3)c2C)C1=O | HPLC | pH 7.4 | 3.8 |
| O=C(Nc1ccccc1C(=O)NC1CC1)c1cccc(N2CCCC2=O)c1 | – | pH 7.4 | 4 |
| Cc1n[nH]c(CC(=O)N2Cc3c(-c4ccc(C(=O)N5CCCc6ccccc65)cc4)cnn3C[C@H]2C)n1 | HPLC | pH 7.4 | 2.7 |
| CCn1c(-c2nc3cc(C(=O)N4CCC[C@@H](N)C4)cc(OC)c3n2C)cc2cccnc21 | HPLC | pH 7.4 | 2.4 |
| COc1ccc(-c2nc(C(=O)Nc3cccc(-c4nnc5n4CCCCC5)c3)cs2)cc1OC | – | pH 7.4 | 4.8 |
| CC1=C(C#N)[C@@H](c2ccc(C#N)cc2)NC(=O)N1c1cccc(C(F)(F)F)c1 | HPLC | pH 7.5 | 2.8 |
| CCn1cnnc1C1CCN(C(=O)c2cn3ccc(C)cc3n2)CC1 | – | pH 7.4 | 1.2 |
| Nc1cccc2c1CN(C1CCC(=O)NC1=O)C2=O (stereo not shown) | HPLC | pH 7.4 | -0.4 |
| CCOC(=O)C1=C(C)N/C(=C/c2cc(C)n(-c3ccc(CN4CCOCC4)cc3)c2C)C1=O | HPLC | pH 7.4 | 2.5 |
| C[C@@H]1Cn2ncc(-c3ccc(C(=O)N4CCCc5ccccc54)cc3)c2CN1C(=O)[C@H](C)c1ccccc1 | HPLC | pH 7.4 | 5.2 |
| CCOC(=O)C1=C(C)N/C(=C/c2cc(CC)n(-c3ccccc3C(F)(F)F)c2CC)C1=O | HPLC | pH 7.4 | 3.6 |
| CO[C@@H](C(=O)N1Cc2c(-c3ccc(C(=O)N4CCCc5ccccc54)cc3)cnn2C[C@H]1C(C)C)c1cnn(C)c1 (single isomer, unassigned) | HPLC | pH 7.4 | 4.1 |
| CC(C)(C)C1=CC(=NNC(=O)c2ccc([N+](=O)[O-])cc2)C=C(C(C)(C)C)C1=O | HPLC | pH 7.4 | 4.9 |
| CCOC(=O)C1=C(C)N/C(=C/c2ccn(-c3ccccc3C(F)(F)F)c2)C1=O | HPLC | pH 7.4 | 3 |
| CC(C)[C@@H]1Cn2ncc(-c3ccc(C(=O)N4CCCc5ccccc54)cc3)c2CN1C(=O)Cc1ccccc1 | HPLC | pH 7.4 | 5.3 |
| CCOC(=O)C1=C(C)N/C(=C/c2cc(C)n(-c3ccncc3)c2C)C1=O | HPLC | pH 7.4 | 1.9 |
| Cc1cc(NC(=O)Nc2ccc3c(c2)OC(F)(F)O3)cc(C(F)(F)F)n1 | HPLC | pH 7.4 | 4.3 |
